Screening results from PubChem.
CSC inhib – blocks cancer stem cells. cancer stem cell-like cells viability, luminescence. inhibition, % at 7.5 µM. hit rate 1.1% among 300,000. AID 2717; in the data active = inhibition above about 75%; inconclusive = no clear call, values can overlap the other calls; tested in HMLE shEcad cells
T cruzi inh – blocks replication of Trypanosoma cruzi | hit rate 1.4% among 300,000 | T. cruzi beta-gal in NIH3T3, luminescence, 90 h | inhibition, % (test concentration not listed) | AID 1885;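 active = mean inhibition across valid replicates above about 55%, limit read from the data; inconclusive = mean below that limit but half or more replicates reach it; inactive = mean below it, under half of replicates reach it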;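 also: signal also drops with host cell toxicity which is not excluded here; 0% = plate median of DMSO wells and 100% = zero luminescence signal; higher percent means less beta-gal luminescence so fewer parasites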
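System – NIH/3T3 host cells with β-galactosidase reporter T. cruzi · Doses – single 50 nL compound addition per well in DMSO · Reagent – 5000 T. cruzi trypomastigotes/well · Medium – Low-serum DMEM with 2% FBS · Timing – ≥90 h infection period, 3 h prior cell attachment · Evaluation – parasite load inhibition, % · Technique – GalScreen luminescence, 60 min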
Beta cell apopt – beta cell apoptosis inhibition; protection from apoptosis, % (concentration not given with the values); hit rate 0.8% among 300,000; INS-1E cytokine-induced death, ATP luminescence, 48 h; percent of positive-control rescue, neutral wells zero;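 active = Every replicate reaches about 75%, or at least half do and their mean reaches it too, limit read from the data; inconclusive = At least half of replicates reach the limit but their mean does not; inactive = Under half of replicates reach the limit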;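 also: 0% = cytokine-treated negative control wells and 100% = positive control rescue; higher means more ATP so stronger rescue from cytokine killing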
NALP3 yeast inh – NALP3 inhibition in yeast | hit rate 0.39% among 330,000 | inhibition, % at 10 µM | Yeast reconstituted NLRP3/ASC/caspase-1, beta-gal luminescence, 24 h | AID 2825;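 active = inhibition of 50% or more; inactive = inhibition below 50%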;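 also: plate controls were induced DMSO wells for no effect and uninduced yeast grown without galactose for full effect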
Mdm2-MdmX inh – human Mdm2/MdmX binding inhibition; O15151+Q00987; SaOS-2 split-luciferase Mdm2/MdmX complementation, luminescence; inhibition, % at 8 µM; hit rate 3% among 330,000; AID 485346;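 active = inhibition of at least 50% at 8 µM in the primary screen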
Target sequence (O15151 whole entry, looked up): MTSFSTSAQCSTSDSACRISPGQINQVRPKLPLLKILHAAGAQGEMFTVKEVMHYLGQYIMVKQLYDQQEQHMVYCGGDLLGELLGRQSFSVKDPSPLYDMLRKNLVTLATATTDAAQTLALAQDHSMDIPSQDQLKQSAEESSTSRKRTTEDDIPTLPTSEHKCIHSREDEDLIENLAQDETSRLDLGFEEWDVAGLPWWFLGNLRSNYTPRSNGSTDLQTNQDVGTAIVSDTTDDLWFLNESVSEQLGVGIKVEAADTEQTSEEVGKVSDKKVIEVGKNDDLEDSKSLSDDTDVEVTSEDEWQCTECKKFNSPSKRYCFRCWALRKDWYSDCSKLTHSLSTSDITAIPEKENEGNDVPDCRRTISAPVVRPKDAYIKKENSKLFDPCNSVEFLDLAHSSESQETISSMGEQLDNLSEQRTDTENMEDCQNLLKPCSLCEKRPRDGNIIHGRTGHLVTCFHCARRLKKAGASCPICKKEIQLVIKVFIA
Target sequence (Q00987 whole entry, looked up): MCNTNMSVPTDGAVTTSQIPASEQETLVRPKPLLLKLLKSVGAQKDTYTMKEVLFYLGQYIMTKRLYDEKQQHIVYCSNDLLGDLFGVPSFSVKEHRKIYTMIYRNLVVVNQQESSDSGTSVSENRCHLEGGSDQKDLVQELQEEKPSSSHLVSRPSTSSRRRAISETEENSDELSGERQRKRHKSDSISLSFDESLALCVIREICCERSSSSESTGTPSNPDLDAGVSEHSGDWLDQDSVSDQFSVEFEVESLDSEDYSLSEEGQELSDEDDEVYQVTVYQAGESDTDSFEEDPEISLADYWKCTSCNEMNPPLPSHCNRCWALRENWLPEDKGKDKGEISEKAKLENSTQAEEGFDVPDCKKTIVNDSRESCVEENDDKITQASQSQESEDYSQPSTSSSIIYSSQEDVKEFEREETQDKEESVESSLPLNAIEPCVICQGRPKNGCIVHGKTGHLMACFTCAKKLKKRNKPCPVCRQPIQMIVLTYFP
Calb FLC – affects C. albicans growth with fluconazole; C. albicans CaCi-2 (fluconazole-resistant clinical isolate) + fluconazole, Alamar Blue growth, 48 h; growth inhibition, % (test concentration not listed); hit rate 0.57% among 300,000; AID 1979;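 active = growth inhibition above about 58% in most replicates, limit read from the data, passing the limit was not always enough; inconclusive = exactly half the replicates above a set limit; inactive = most replicates below a set limit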;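 also: all wells also contain fluconazole at 8 µg/ml as a sub-toxic cotreatment; 0% = median of DMSO wells and 100% = median of geldanamycin control wells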
NALP3 yeast conf – NALP3 inhibition confirmation in yeast | shares compounds with NALP3 yeast inh | yeast expressing human NALP3, luminescence | inhibition, % at 10 µM | hit rate 81% among 1,300 | AID 435006; in the data active = inhibition above about 48%
Casp1 ASC ctr – active in yeast caspase-1-ASC counter-screen for NALP3 inhibitors; shares compounds with NALP3 yeast inh; yeast expressing Caspase-1-ASC, luminescence counter screen; inhibition, % at 10 µM; hit rate 66% among 1,000; AID 488784
NALP3 retest – confirmation retest of NALP3 inhibitors in yeast | shares compounds with NALP3 yeast inh | yeast expressing human NALP3, luminescence read-out | inhibition, % at 10 µM | hit rate 53% among 1,000 | AID 488794
Active calls of the source: *. Only some compounds are listed: those with a hit (about 5.3% of all), similar ones and a draw of the others. Rule as the data show it, unless noted: active = inhibition above about 50%; inactive = the rest.

COC(=O)CCC(=O)Nc1cccc2c(NC(=O)CCC(=O)OC)cccc12 was read as T cruzi inh 2, Beta cell apopt -5, NALP3 yeast inh 11, Mdm2-MdmX inh 24 and Calb FLC 4.
CN(C)c1ccc(-c2sc(Nc3ccccc3)n[n+]2-c2ccc(F)cc2)cc1 was read as CSC inhib 2, T cruzi inh 19, Beta cell apopt 3, NALP3 yeast inh -7, Mdm2-MdmX inh 11 and Calb FLC -14.
Screening CC(C)n1c(-c2ccco2)csc1=Nc1cccnc1 returned CSC inhib 13, T cruzi inh 14, Beta cell apopt 34, NALP3 yeast inh 53*, Mdm2-MdmX inh -8, Calb FLC 3 and NALP3 yeast conf 11.
`CCCCOc1ccc2c(c1)C(=O)c1cc(O)ccc1-2` gave CSC inhib 46, T cruzi inh 0, Beta cell apopt 9, NALP3 yeast inh 61*, Mdm2-MdmX inh -130, Calb FLC 8, NALP3 yeast conf 70*, Casp1 ASC ctr 66* and NALP3 retest 62*.
`CC(CC(=O)NC(C)c1ccc2c(c1)OCCO2)c1ccccc1` (stereo not given) gave T cruzi inh 7, Beta cell apopt -3, NALP3 yeast inh 15, Mdm2-MdmX inh 10 and Calb FLC -7.
`CC(C)N(Cc1cc2ccccc2[nH]c1=O)C(=O)C(C)(C)C` gave CSC inhib -2, T cruzi inh 4, Beta cell apopt 1, NALP3 yeast inh -2, Mdm2-MdmX inh -10 and Calb FLC 4.
For Cc1nn(-c2ccccc2)c(N)c1Sc1cccc([N+](=O)[O-])c1 the results were CSC inhib 3, T cruzi inh 38, Beta cell apopt 3, NALP3 yeast inh 6, Mdm2-MdmX inh -9 and Calb FLC inconclusive.
`O=C(Nc1ccc(-c2nc3ccccc3o2)cc1)C1CCCO1` (stereo not given) gave T cruzi inh -3, Beta cell apopt 1, NALP3 yeast inh 55*, Mdm2-MdmX inh -138, Calb FLC 9, NALP3 yeast conf 72*, Casp1 ASC ctr 60* and NALP3 retest 41.
Screening CC(=O)C1=C(O)C(=O)N(c2ccc(O)cc2)C1c1ccccc1F (stereo not given) returned CSC inhib -6, T cruzi inh -5, NALP3 yeast inh 18, Mdm2-MdmX inh 11 and Calb FLC 6.
`O=C(COc1ccc(F)cc1)Nc1cc(Cl)ccc1-n1cncn1` gave CSC inhib -16, T cruzi inh -10, Beta cell apopt 1, NALP3 yeast inh 63*, Mdm2-MdmX inh 21, Calb FLC -3, NALP3 yeast conf 70*, Casp1 ASC ctr 56* and NALP3 retest 49.
Screening Cc1c(Cl)c([N+](=O)[O-])nn1Cc1ccc(C(=O)N/N=C\c2cccc(Br)c2)o1 returned CSC inhib 5, T cruzi inh 28, Beta cell apopt 19, NALP3 yeast inh 18, Mdm2-MdmX inh -8 and Calb FLC 24.
`CCn1cnc2sc(-c3ccccc3)cc2c1=O` gave CSC inhib -4, T cruzi inh -7, Beta cell apopt -17, NALP3 yeast inh 63*, Mdm2-MdmX inh -93, Calb FLC 7, NALP3 yeast conf 56*, Casp1 ASC ctr 66* and NALP3 retest 56*.
`S=C(NCCSCc1ccc(Cl)c(Cl)c1)Nc1ccccc1` gave CSC inhib -14, T cruzi inh 2, Beta cell apopt -3, NALP3 yeast inh 62*, Mdm2-MdmX inh 5, Calb FLC -13, NALP3 yeast conf 71*, Casp1 ASC ctr 58* and NALP3 retest 39.
Screening N#C/C(=N\Nc1ccccc1)C(N)=S returned CSC inhib 8, T cruzi inh 9, Beta cell apopt 9, NALP3 yeast inh 23, Mdm2-MdmX inh 37 and Calb FLC -12.
`CCSc1nnc(NC(=O)c2ccccc2C)s1` gave CSC inhib -8, T cruzi inh -4, NALP3 yeast inh 57*, Mdm2-MdmX inh -22, Calb FLC inconclusive and NALP3 yeast conf 48.
